≈ marks a conversion by molar mass, not a printed value. Calls of active or inactive are those of the source. No cut-off for these calls is given here.
Assays:
Rattus norvegicus [1] = assay: Dose normalized drug uptake in Wistar rat at 10 mg/kg, po bid measured up to 7 hrs by LC/MS/MS analysis; assay type: ADME, organism-based, Wister; conditions: in vivo
Mus musculus [2] = assay: Immunomodulatory activity in mouse assessed as reduction in plasmacytoid dendritic cells in splenocyte at 3 to 30 mg/kg administered via oral gavage bid at 8 and 16 hrs dosing interval between first and second dose respectively for 11 days measured 16 hrs post last dose on day 12 by B220 staining based flow cytometry; assay type: functional, organism-based
In short: (§1)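 Mice gavaged with compound in 0.5% MC:0.5% Tween or PEG:D5W 3:1. Spleens dissociated in GentleMACS, filtered at 40 μm, ACK red-cell lysis, counted; 1 × 10^6 splenocytes stained 30 min on ice in HBSS/2% FBS/5 mM EDTA with antimouse panels for B-cell subsets (B220, CD21, CD23, IgM, IgD) or dendritic cells (PDCA1, CD11c, MHCII, lineage markers); analyzed on Fortessa flow cytometer.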

[3] = biological target: T1, Signal peptide peptidase-like 2A (Mus musculus) (UniProt Q9JJF9); conditions: 2 uM
T1 sequence (whole entry): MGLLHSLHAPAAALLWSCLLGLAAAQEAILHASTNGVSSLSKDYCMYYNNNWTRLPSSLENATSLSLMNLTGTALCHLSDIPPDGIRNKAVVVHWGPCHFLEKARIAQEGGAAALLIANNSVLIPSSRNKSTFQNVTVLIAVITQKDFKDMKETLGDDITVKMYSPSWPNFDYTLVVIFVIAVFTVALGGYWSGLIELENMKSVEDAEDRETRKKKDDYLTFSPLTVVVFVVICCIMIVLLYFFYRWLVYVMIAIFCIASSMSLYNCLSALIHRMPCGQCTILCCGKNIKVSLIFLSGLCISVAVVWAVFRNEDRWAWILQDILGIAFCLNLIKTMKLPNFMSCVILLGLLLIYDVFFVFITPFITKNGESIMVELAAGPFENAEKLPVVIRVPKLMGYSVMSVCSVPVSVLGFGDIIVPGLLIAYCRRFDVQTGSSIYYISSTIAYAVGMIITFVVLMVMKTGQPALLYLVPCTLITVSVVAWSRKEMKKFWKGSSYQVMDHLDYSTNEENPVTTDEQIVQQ

Rattus norvegicus [4] = assay: Dose normalized Cmax in Wistar rat at 10 mg/kg, po bid measured up to 1 hr by LC/MS/MS analysis; assay type: ADME, organism-based, Wister; conditions: in vivo
[5] = biological target: T2, Signal peptide peptidase-like 2B (Homo sapiens, UniProt Q8TCT7); assay: Inhibition of human SPPL2b expressed in human U2OS cells using EGFP-labeled TNFalpha (1 to 76 residues) NTF as substrate after 24 hrs by Hoechst staining based high content imaging assay; assay type: cell-based
T2 sequence (Q8TCT7 whole entry): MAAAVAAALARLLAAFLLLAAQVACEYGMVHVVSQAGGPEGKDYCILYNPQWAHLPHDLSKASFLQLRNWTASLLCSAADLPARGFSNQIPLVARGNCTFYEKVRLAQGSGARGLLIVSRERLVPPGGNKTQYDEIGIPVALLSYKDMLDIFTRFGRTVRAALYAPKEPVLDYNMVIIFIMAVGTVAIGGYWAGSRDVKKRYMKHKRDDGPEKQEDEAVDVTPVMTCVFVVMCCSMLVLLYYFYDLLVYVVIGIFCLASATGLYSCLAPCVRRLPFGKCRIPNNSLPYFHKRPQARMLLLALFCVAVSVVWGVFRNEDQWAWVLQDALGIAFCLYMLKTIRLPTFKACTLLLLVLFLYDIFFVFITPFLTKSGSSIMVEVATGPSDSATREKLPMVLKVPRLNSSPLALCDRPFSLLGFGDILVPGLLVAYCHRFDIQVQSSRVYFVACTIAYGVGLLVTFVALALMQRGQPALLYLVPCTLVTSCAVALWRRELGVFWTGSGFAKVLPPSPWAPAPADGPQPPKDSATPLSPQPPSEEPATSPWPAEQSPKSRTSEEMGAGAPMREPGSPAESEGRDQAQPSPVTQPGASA
In short: (§2)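 Stable U-2 OS lines expressing human SPPL2a, SPPL2b or SPP constitutively (mouse SPPL2a line analogous, mouse TNFα(aa1-77)-NTF-EGFP-NLS) with doxycycline-inducible EGFP substrate. 3000 cells/well, 3−4 h, then 11-point inhibitor 100 μM to 1 nM, 0.9% DMSO, 5 μg/mL doxycycline, 24 h 37 °C. PFA fixed, Hoechst nuclei; nuclear minus cytoplasmic EGFP intensity; inhibition vs 0.5 μM reference and DMSO; IC50 by nonlinear regression.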

Mus musculus [6] = assay: In vivo inhibition of SPPL2a in mouse assessed as accumulation of CD74/p8 in splenocyte lysate at 10 mg/kg administered via oral gavage as single dose measured 16 hrs post dose by Western blot method relative to control; assay type: functional
In short: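 Mice gavaged in 0.5% MC:0.5% Tween or PEG:D5W 3:1. Spleens dissociated, red cells lysed with ACK, 1 × 10^6 cells lysed with protease inhibitors; 18 μg lysate on 10% gel, blotted, CD74 full length and p8 detected with rat anti-mouse CD74 In-1 and Alexa488 anti-rat IgG, LiCor scan; p8/full-length ratio expressed as percent of reference compound ratio.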

Plasma = assay: Cmin in mouse plasma at 30 mg/kg, po bid administered at 8 and 16 hrs dosing interval between first and second dose respectively for 11 days measured predose on day 12 by LC/MS/MS analysis; assay type: ADME, organism-based; conditions: in vivo, read-out: Cmin
In short: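 Mice gavaged bid in 0.5% MC:0.5% Tween or PEG:D5W 3:1; trough sample taken before the morning dose; 50 μL retro-orbital blood into LiHep tubes, kept on ice, plasma separated at 2823g for 5 min, stored at −20 °C until analysis.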

[7] = Inhibition of human SPP expressed in human U2OS cells using EGFP-labeled EnvSigSeq-SEAP as substrate after 24 hrs by Hoechst staining based high content imaging assay; assay type: cell-based; in short: as §2
[8] = biological target: T3, Signal peptide peptidase-like 2A (Mus musculus, UniProt Q9JJF9); assay: Inhibition of mouse SPPL2a expressed in human U2OS cells using EGFP-labeled TNFalpha (1 to 77 residues) NLS as substrate after 24 hrs by Hoechst staining based high content imaging assay; assay type: cell-based; in short: as §2
T3 sequence (Q9JJF9 whole entry): T1 sequence (whole entry)

Mus musculus [9] = assay: Immunomodulatory activity in mouse assessed as reduction in marginal zone B cells in splenocyte at 3 to 30 mg/kg administered via oral gavage bid at 8 and 16 hrs dosing interval between first and second dose respectively for 11 days measured 16 hrs post last dose on day 12 by flow cytometry; assay type: functional, organism-based; in short: as §1
[10] = Total plasma concentration in mouse at 100 mg/kg, po administered as single dose after 4 hrs by LC/MS/MS analysis; assay type: ADME, organism-based
[11] = Half life in Balb/c mouse at 5 mg/kg, iv by LC/MS/MS analysis; assay type: ADME, organism-based; conditions: in vivo
[12] = Stability in mouse liver microsomes at […] preincubated for 3 mins followed by NADPH addition measured after 1 hr in presence of GSH and [13C2-15N-glycine]-GSH by HPLC/MS method; assay type: ADME, microsome; conditions: read-out: Stability
[13] = Equilibrium solubility of the compound at pH 6.8 after 24 hrs by saturation shake flask based UV-HPLC method; assay type: physicochemical; conditions: buffer

Cc1ncc(F)cc1NC(=O)C[C@H](C(=O)N[C@@H]1C(=O)N2CC3(CC3)CN2C(=O)c2ccccc21)C1CC1
Druguptake/dose (Rattus norvegicus [1]): 421 nM
Activity (Mus musculus [2]): inactive
inhibition [3]: inactive
Cmax/dose (Rattus norvegicus [4]): 805 nM
IC50 [5]: 430 nM
inhibition in vivo at 10 mg/kg (Mus musculus [6]): 50%
concentration (Plasma): 1100 nM
IC50 [7]: 3730 nM
IC50 [8]: 180 nM
Activity (Mus musculus [9]): Active

Cc1ccccc1NC(=O)C[C@@H](C)C(=O)N[C@@H]1C(=O)N2CCCN2Cc2ccccc21
concentration at 4 h [10]: 2090 nM
half-life [11]: 42 min
remaining at 1 h [12]: 92%
solubility thermodynamic at 24 h [13]: 263 µM (≈ 111 µg/mL)
